Source: PMC6697164 (Cancer discovery, 2019)

B1: G-CSF: cytokine granulocyte colony stimulation factor (protein, UniProt P09919 31-207, looked up)
Granulocyte …: TPLGPASSLPQSFLLKCLEQVRKIQGDGAALQEKLVSECATYKLCHPEELVLLGHSLGIPWAPLSSCPSQALQLAGCLSQLHSGLFLYQGLLQALEGISPELGPTLDTLQLDVADFATTIWQQMEELGMAPALQPTQGAMPAFASAFQRRAGGVLVASHLQSFLEVSYRVLRHLAQP

Tests used:
TET2 [1] = assay: Total TET activity; assay type: cell-based, human; conditions: inhibitor 10 nM for 1 hr prior to FLT3L stimulation for 30 minutes; CD34+ stem/early progenitors; three biological replicates
Procedure, shortened: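 Healthy-donor CD34+ cells, CliniMACS-purified, cultured 4 days in IMDM, 20% human serum, TPO/FLT3L/IL-3/IL-6 (20 ng/mL each), SCF 100 ng/mL. Cytokine-washed, held 4 hrs in IMDM/1% BSA, inhibitor 1 hr, then FLT3L (100 ng/ml) 30 min. Nuclear lysates (Bradford-normalised) on 5-mC-coated wells, 5-hmC detected fluorometrically. Standard curve 0–2 ng, ng/min/mg. Unstimulated and stimulated controls; mean ± SEM, three biological replicates.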

TET2 [2] = assay: TET2 activity and 5-hmC levels upon TPO or G-CSF stimulation; assay type: cell-based; conditions: Fig. S1A-D
Procedure, shortened: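 Total TET activity was measured in nuclear lysates, with protein quantified by Bradford assay, using a fluorescence ELISA in which plate-coated 5-mC substrate is converted to 5-hmC and detected with an anti-5-hmC antibody. 5-hmC content was measured on 200 ng DNA per assay and expressed as a percentage of total DNA.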

Molecule | Effect on FLT3L-stimulated TET2 activity (TET2 [1]) | 5hm-C levels upon cytokine stimulation (TET2 [2]) | TET2 activity upon cytokine stimulation (TET2 [2])
CC(C)(C)c1cc(NC(=O)Nc2ccc(-c3cn4c(n3)sc3cc(OCCN5CCOCC5)ccc34)cc2)no1 [AC2220] | Inhibition of TET2 activity | – | –
CNC(=O)c1cc(Oc2ccc(NC(=O)Nc3ccc(Cl)c(C(F)(F)F)c3)cc2)ccn1 [Sorafenib] | Inhibition of TET2 activity | – | –
TPO: cytokine thrombopoietin | – | increased | increased
B1 | – | increased | increased
